Data published in ChEMBL document CHEMBL1123106, “Synthesis and biological activity of modified peptide inhibitors of angiotensin-converting enzyme” (J Med Chem, 1985).
One block for each compound: values may come before it.

Key:
[1] = tested on: Rattus norvegicus; assay: % decrease in mean arterial pressure in conscious renal hypertensive rats at a dose of 3 mg/Kg, administered perorally at MAP 190 mm Hg; type: functional, Artery
How it was run: (§1)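 Conscious two-kidney, one-clip Goldblatt renal hypertensive rats (N = 3) were dosed orally at 3 or 30 mg/kg. Predose mean arterial pressure was about 190 mmHg. The read-out is % decrease in mean arterial pressure. N marks no significant lowering of arterial pressure at that dose.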

[2] = tested on: Rattus norvegicus; assay: % decrease in mean arterial pressure in conscious renal hypertensive rats at a dose of 30 mg/Kg, administered perorally at MAP 190 mmHg; type: functional, Artery; how it was run: as §1
[3] = tested on: Rattus norvegicus; assay: % decrease in mean arterial pressure in conscious renal hypertensive rats at a dose of 3 mg/Kg, administered perorally at MAP 190 mmHg; type: functional, Artery; how it was run: as §1
[4] = tested on: Angiotensin-converting enzyme (Cavia porcellus); assay: In vitro inhibitory activity against Angiotensin I converting enzyme from unpurified guinea pig serum; No significant activity
[5] = tested on: Rattus norvegicus; assay: % Decrease in mean arterial pressure in conscious renal hypertensive rats at a dose of 30 mg/Kg, administered perorally at MAP 190 mmHg; type: functional, Artery; how it was run: as §1
[6] = tested on: Rattus norvegicus; assay: % Decrease in mean arterial pressure in conscious renal hypertensive rats at a dose of 3 mg/Kg, administered perorally at MAP 190 mm Hg; N means no significant lowering of arterial pressure; type: functional, organism-based; settings: Artery; how it was run: as §1
[7] = tested on: Rattus norvegicus; assay: % Decrease in mean arterial pressure in conscious renal hypertensive rats at a dose of 3 mg/Kg, administered perorally at MAP 190 mmHg; type: functional, Artery; how it was run: as §1
[8] = tested on: Rattus norvegicus; assay: % decrease in mean arterial pressure in conscious renal hypertensive rats at a dose of 3 mg/Kg, administered perorally at MAP 190 mm Hg; N means no significant lowering of arterial pressure; type: functional, organism-based; settings: Artery; how it was run: as §1

SMILES: C[C@H](CS)C(=O)N1CCC[C@H]1C(=O)O [CAPTOPRIL]
Decrease in mean arterial pressure [1]: 49%

SMILES: CCOC(=O)[C@H](CCc1ccccc1)N[C@@H](C)C(=O)N1C2CCCCC2C[C@H]1C(=O)O (stereo partly drawn)
Decrease in mean arterial pressure [1]: 46%

SMILES: CCOC(=O)C(CCc1ccccc1)OC(C)C(=O)N1Cc2ccccc2CC1C(=O)O (stereo not drawn)
Decrease in mean arterial pressure [2]: 18%
Decrease in mean arterial pressure [3]: 8%

IC50 [4]: No significant activity
SMILES: CC(C(=O)N1CCC[C@H]1C(=O)O)S(=O)(=O)C(CCc1ccccc1)C(=O)O (stereo partly drawn)

IC50 [4]: No significant activity
SMILES: CCOC(=O)C(CCc1ccccc1)S(=O)(=O)C(C)C(=O)N1CCC[C@H]1C(=O)O (stereo partly drawn)

IC50 [4]: No significant activity
SMILES: CC(SC(CCc1ccccc1)C(=O)O)C(=O)NC1(C(=O)O)CCCC1 (stereo not drawn)

IC50 [4]: No significant activity
SMILES: CC(SC(CCc1ccccc1)C(=O)O)C(=O)NC1(C(=O)O)CCC(c2ccccc2)CC1 (stereo not drawn)

SMILES: CCOC(=O)C(CCc1ccccc1)[S+]([O-])C(C)C(=O)N1C2CCCCC2C[C@H]1C(=O)O (stereo partly drawn)
Decrease in mean arterial pressure [5]: 10%
Decrease in mean arterial pressure [6]: No significant activity

SMILES: CCOC(=O)[C@H](CCc1ccccc1)N[C@@H](C)C(=O)N1Cc2ccccc2C[C@H]1C(=O)O
Decrease in mean arterial pressure [7]: 54%

SMILES: CCOC(=O)[C@H](CCc1ccccc1)N[C@@H](C)C(=O)N1CCC[C@H]1C(=O)O
Decrease in mean arterial pressure [1]: 55%

SMILES: CCOC(=O)C(CCc1ccccc1)OC(C)C(=O)N1CCCC1C(=O)O (stereo not drawn)
Decrease in mean arterial pressure [5]: 3%
Decrease in mean arterial pressure [8]: No significant activity

SMILES: CCOC(=O)C(CCc1ccccc1)OC(C)C(=O)N1C(C(=O)O)CC2CCCCC21 (stereo not drawn)
Decrease in mean arterial pressure [2]: 12%
Decrease in mean arterial pressure [8]: No significant activity

SMILES: CC(OC(CCc1ccccc1)C(=O)O)C(=O)N1CCCC1C(=O)O (stereo not drawn)
Decrease in mean arterial pressure [2]: 9%
Decrease in mean arterial pressure [8]: No significant activity
